Screening results: PubChem BioAssay, Sanford-Burnham Center for Chemical Genomics
In the library only some 2.3% were active in any assay of this set; here they are far more common.
SUMO1-SIM PPI: modulators of SUMO1 protein-protein interactions, primary screen, biochemical, uHTS. Small ubiquitin-related modifier 1 (Homo sapiens), P63165. SUMO1 binding to a labelled peptide, TR-FRET, 1 h. inhibition, % at 20 µM. actives 0.33% (n = 360,000); in the data active = inhibition above about 37%
CSN deneddyl inh: inhibitors of CSN-mediated cullin deneddylation, primary screen, biochemical, fluorescence polarization, uHTS. actives 0.38% (n = 360,000). Purified CSN, SCF-Nedd8-OG deneddylation. AID 651999, 2013. COP9 signalosome complex subunit 5 (Homo sapiens), Q92905. inhibition, % at 12.5 µM;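 active = pattern-corrected inhibition above about 35%, with an unprinted fluorescence ratio check between 0.5 and 1.5, limit read from the data, passing the limit was not always enough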;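 note: 0% = enzyme with substrate and 100% = substrate without enzyme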
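Material: human Csn5 produced in HEK293T cells; Input: enzyme 0.24 nM; Reagent: SCFSkp2-Nedd8OG substrate at 10 nM final; Dosing: 12.5 µM compound; Incubation: 90 min reaction at room temperature; Detection: fluorescence polarization of the substrate; Evaluation: % inhibition of substrate cleavage by Csn5; Control set: substrate-only high control, full reaction low control.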
DNMT1 inh: human DNMT1 methyltransferase inhibitors, primary screen, biochemical, molecular beacon, fluorescence, HinP1I cleavage, uHTS | DNA (cytosine-5)-methyltransferase 1 (Homo sapiens), P26358 | inhibition (reported as % activation of signal), % at 10 µM | actives 0.83% (n = 360,000) | AID 588458, 2011; in the data active = inhibition above about 50%
SKN-1 block: suppressors of acrylamide-induced Pgst-4::GFP reporter in worms, primary screen, SKN-1 inhibitor project, whole organism, uHTS, GFP/RFP fluorescence ratio, strain VP596; inhibition, % at 21.8 µM; C. elegans VP596 Pgst-4::GFP/RFP ratio, 24 h; actives 0.49% (n = 360,000);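 active = interference check ratio from 0.5 to 1.5 plus GFP to RFP signal ratio inhibition reaching or exceeding a fixed threshold, cut at about 30% in these data, passing the limit was not always enough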
Rpn11 block: Rpn11 (PSMD14) deubiquitinase inhibitors, primary screen, biochemical, fluorescence polarization, uHTS; actives 0.59% (n = 360,000); inhibition, % at 20 µM; human 26S proteasome, Ub4-pepOG fluorescence polarization; 20S core pre-blocked with epoxomicin; 26S proteasome non-ATPase regulatory subunit 14 (Homo sapiens), O00487;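 active = inhibition at 20 µM, scaled to each plate's controls, above about 33%, limit read from the data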
MT1-MMP act inh: blockers of MT1-MMP proenzyme processing, primary screen, HT1080 RFP-PRO-GFP cells, GFP/RFP fluorescence | actives 0.061% (n = 360,000) | Matrix metalloproteinase-14 (Homo sapiens), P50281 | GFP/RFP ratio fluorescence, overnight; percent of plate control window, DMSO zero | AID 651647, 2012 | GFP/RFP ratio change, % at 20 µM;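 active = GFP/RFP ratio change of at least 30% with cell ATP level not reduced by more than half and red fluorescence within 50% of control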
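Material: RFP-PRO-GFP reporter HT1080 cells. Dosing: single-point 20 µM compound, 1% DMSO. Controls: DMSO and RFP-L50D-GFP cell wells. Timing: cells overnight before dosing, compound overnight, 37 °C, 5% CO2. Measure: GFP/RFP fluorescence ratio.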
An asterisk follows results filed as active.

For CC(=O)C1CCC2C3C=CC4=CC(=O)CCC4(C)C3CCC12C (stereo unspecified) the results were SUMO1-SIM PPI -20.6, CSN deneddyl inh -0.5, DNMT1 inh 1.6, SKN-1 block 1.1, Rpn11 block 4.3 and MT1-MMP act inh 6.3.
Screening C(=Cc1c[nH]c2ccccc12)c1ccc2ccccc2n1 returned SUMO1-SIM PPI -27.7, CSN deneddyl inh 9.9, DNMT1 inh -2.6, SKN-1 block 72.0, Rpn11 block 27.8 and MT1-MMP act inh -98.1.
For COC12CC(=O)C(C(C)=O)=C(O)C1(C)c1c(O)c(C)c(O)c(C(C)=O)c1O2 (stereo unspecified) the results were SUMO1-SIM PPI 2.9, CSN deneddyl inh 42.9*, DNMT1 inh -20.3, SKN-1 block -1.1 and MT1-MMP act inh 2.8.
For N/C(=N\OC(=O)/C=C/c1ccccc1)c1ccccc1 the results were SUMO1-SIM PPI -11.1, CSN deneddyl inh -2.2, DNMT1 inh -0.8, SKN-1 block 35.6*, Rpn11 block -0.4 and MT1-MMP act inh 3.6.
For Cc1cccc(C(=O)NCCN2CCCC2)c1 the results were SUMO1-SIM PPI -1.4, CSN deneddyl inh -4.2, DNMT1 inh -0.4, SKN-1 block 1.6, Rpn11 block -3.5 and MT1-MMP act inh -3.3.
For COc1ccc(CCNC(=O)c2cc3cc(Cl)ccc3nc2N)cc1OC the results were SUMO1-SIM PPI -1.8, CSN deneddyl inh 2.7, SKN-1 block 9.7 and MT1-MMP act inh -1.1.
For S=C(N/N=C/c1ccccc1Cl)Nc1ccccc1 the results were SUMO1-SIM PPI 2.7, CSN deneddyl inh -0.1, DNMT1 inh -5.5, SKN-1 block 4.7, Rpn11 block -1.7 and MT1-MMP act inh 0.5.
For CCN(CC)C(=O)Cn1c(C)c(/C=C/c2cc[n+](C)cc2)c2ccccc21 the results were SUMO1-SIM PPI -93.0, CSN deneddyl inh 99.0*, DNMT1 inh 10.3, SKN-1 block -2.8 and MT1-MMP act inh -157.7.
`COC(=O)[C@@]12C[C@@H](CC(=O)N3CCSCC3)C(=O)N(Cc3cccc4ccccc34)C1=CCC(C)(C)C2` gave SUMO1-SIM PPI -7.3, CSN deneddyl inh -5.7, SKN-1 block 12.7 and MT1-MMP act inh -22.9.
CCOc1ccc(Nc2ccc(N)c(S(=O)(=O)O)c2)cc1 was read as SUMO1-SIM PPI 37.3*, CSN deneddyl inh 33.7, DNMT1 inh 86.8*, SKN-1 block 13.3, Rpn11 block -18.5 and MT1-MMP act inh 9.0.
Screening NC(=O)c1ccc(NC(=O)COC(=O)c2ccc3c(c2)OCO3)cc1 returned SUMO1-SIM PPI 2.2, CSN deneddyl inh 0.2, DNMT1 inh 2.7, SKN-1 block -4.3, Rpn11 block 2.7 and MT1-MMP act inh 4.3.
`CC(=O)N(c1ccc2oc(=O)sc2c1)S(=O)(=O)c1cccs1` gave SUMO1-SIM PPI -2.9, CSN deneddyl inh -0.6, DNMT1 inh -4.0, SKN-1 block 5.8, Rpn11 block -2.1 and MT1-MMP act inh 9.4.
For O=C(/C=C/c1cccs1)N1CCc2ccccc21 the results were SUMO1-SIM PPI -20.1, CSN deneddyl inh -11.8, DNMT1 inh 1.8, SKN-1 block 35.0*, Rpn11 block -1.9 and MT1-MMP act inh -12.5.
`CC1(C(=O)NCC2CC2)Cc2c(-c3cccc(C(F)(F)F)c3)ccnc2O1` (stereo unspecified) gave SUMO1-SIM PPI 4.8, CSN deneddyl inh -4.5, DNMT1 inh -0.2, SKN-1 block 13.5, Rpn11 block -1.9 and MT1-MMP act inh -11.0.
`COC(=O)C1=C(C)NC(=O)/C1=C\N(C)C` gave SUMO1-SIM PPI -6.4, CSN deneddyl inh -10.9, DNMT1 inh -1.1, SKN-1 block 38.8*, Rpn11 block -15.2 and MT1-MMP act inh -6.0.
COc1ccc(N2CCN(C(=O)c3cc4c(-c5cccc(OC)c5)nn(C)c4s3)CC2)cc1 was read as SUMO1-SIM PPI 0.6, CSN deneddyl inh -5.0, DNMT1 inh -12.1, SKN-1 block 35.2*, Rpn11 block 3.1 and MT1-MMP act inh -9.0.
Screening Cc1ccc(-c2nc3ccccc3n2C(C(=O)NC(C)(C)C)C2CC2)cc1 (stereo unspecified) returned SUMO1-SIM PPI 5.5, CSN deneddyl inh 1.8, SKN-1 block 1.0 and MT1-MMP act inh 0.3.
For CC(=O)c1c(C)[nH]c(C(=O)COC(=O)c2ccc3c(=O)n4c(nc3c2)CCC4)c1C the results were SUMO1-SIM PPI 27.5, CSN deneddyl inh -11.3, DNMT1 inh -8.4, SKN-1 block 5.5, Rpn11 block -3.4 and MT1-MMP act inh 2.9.
CC(C)CCN1C(=O)c2ccccc2C1c1nnnn1-c1ccc2c(c1)OCCO2 (stereo unspecified) was read as SUMO1-SIM PPI -3.6, CSN deneddyl inh -6.3, SKN-1 block -2.5 and MT1-MMP act inh 3.6.
COC(=O)[C@@]12C[C@@H](CC(=O)NCC3CCCCC3)C(=O)N(Cc3ccco3)C1=CCC(C)(C)C2 was read as SUMO1-SIM PPI -3.8, CSN deneddyl inh 0.8, SKN-1 block 7.4 and MT1-MMP act inh -3.4.
Screening Cn1nccc1-c1ccc(C(=O)Nc2cccc(NS(C)(=O)=O)c2)c2occc12 returned SUMO1-SIM PPI 13.8, CSN deneddyl inh 0.9, DNMT1 inh 3.0, SKN-1 block 37.0*, Rpn11 block -3.0 and MT1-MMP act inh 2.1.
Screening CC1CCN(Cc2nc(-c3ccccc3)no2)CC1 returned SUMO1-SIM PPI 49.9*, CSN deneddyl inh -1.9, DNMT1 inh -1.8, SKN-1 block 24.8, Rpn11 block -5.0 and MT1-MMP act inh -3.2.
COC(=O)[C@]12CCCCC=C1N(CCc1ccc(OC)c(OC)c1)C(=O)[C@H](CC(=O)NCc1cccs1)C2 was read as SUMO1-SIM PPI 0.5, CSN deneddyl inh -1.6, SKN-1 block 2.5 and MT1-MMP act inh 3.4.
For COc1ccc2c(Cl)cc(NC(=O)Nc3c(C)cccc3C)nc2c1 the results were SUMO1-SIM PPI -18.8, CSN deneddyl inh 4.7, DNMT1 inh 20.1, SKN-1 block 22.8, Rpn11 block 0.1 and MT1-MMP act inh -4.3.
CCCC(C(=O)NCC1CCCO1)N(Cc1ccccc1)C(=O)CNS(=O)(=O)c1ccccc1 (stereo unspecified) was read as SUMO1-SIM PPI -2.3, CSN deneddyl inh -4.0, DNMT1 inh -1.4, SKN-1 block 41.9*, Rpn11 block -2.0 and MT1-MMP act inh 2.2.
